According to ChEMBL document CHEMBL3351540, “Novel antiproliferative chimeric compounds with marked histone deacetylase inhibitory activity” (ACS Med Chem Lett, 2014):
The source made the active and inactive calls. The calls are words filed in the database; no cut-off is given here.

What was measured:
K562 [1] = experiment: Antiproliferative activity against human K562 cells assessed as growth inhibition after 48 hrs by trypan blue dye exclusion method; type: functional, cell-based; settings: K562, 48 h
Histone deacetylase 1 = Histone deacetylase 1 (Homo sapiens, UniProt Q13547); experiment: Inhibition of human recombinant HDAC1 using modified Boc-Lys(Ac)-AMC MAL as substrate after 1 hr by fluorescent activity assay
Chain of Histone deacetylase 1 (Q13547 whole entry): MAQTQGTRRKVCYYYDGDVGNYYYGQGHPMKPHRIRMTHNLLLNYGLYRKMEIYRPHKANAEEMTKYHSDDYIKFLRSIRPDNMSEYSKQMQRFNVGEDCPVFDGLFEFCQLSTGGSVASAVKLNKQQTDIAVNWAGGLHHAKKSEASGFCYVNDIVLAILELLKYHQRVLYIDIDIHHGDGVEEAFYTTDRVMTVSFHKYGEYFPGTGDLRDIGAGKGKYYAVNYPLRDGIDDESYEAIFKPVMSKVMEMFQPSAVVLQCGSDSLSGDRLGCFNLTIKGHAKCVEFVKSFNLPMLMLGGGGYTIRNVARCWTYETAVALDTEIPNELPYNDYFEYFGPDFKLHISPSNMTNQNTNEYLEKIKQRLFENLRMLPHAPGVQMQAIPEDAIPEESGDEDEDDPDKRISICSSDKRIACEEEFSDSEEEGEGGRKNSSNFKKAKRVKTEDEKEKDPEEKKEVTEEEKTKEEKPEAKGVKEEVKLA

K562 [2] = experiment: Induction of apoptosis in human K562 cells using annexin-V/PI staining by flow cytometry; type: functional, cell-based
How it was run: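 K562 cells treated for 48 h; apoptosis scored by annexin V test. AC50 is the concentration inducing apoptosis in 50% of cells. Triplicate points, SD error bars.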

K562 [3] = experiment: Cell cycle arrest in human K562 cells assessed as block at G1 phase at 40 uM after 24 hrs using propidium iodide staining by FACScan flow cytometry; type: functional, cell-based
[4] = target: T1, Protein deacetylase HDAC6 (Homo sapiens, UniProt Q9UBN7); experiment: Inhibition of human recombinant HDAC6 using Z-MAL as substrate after 1 hr by fluorescent activity assay
T1 sequence (Q9UBN7 whole entry): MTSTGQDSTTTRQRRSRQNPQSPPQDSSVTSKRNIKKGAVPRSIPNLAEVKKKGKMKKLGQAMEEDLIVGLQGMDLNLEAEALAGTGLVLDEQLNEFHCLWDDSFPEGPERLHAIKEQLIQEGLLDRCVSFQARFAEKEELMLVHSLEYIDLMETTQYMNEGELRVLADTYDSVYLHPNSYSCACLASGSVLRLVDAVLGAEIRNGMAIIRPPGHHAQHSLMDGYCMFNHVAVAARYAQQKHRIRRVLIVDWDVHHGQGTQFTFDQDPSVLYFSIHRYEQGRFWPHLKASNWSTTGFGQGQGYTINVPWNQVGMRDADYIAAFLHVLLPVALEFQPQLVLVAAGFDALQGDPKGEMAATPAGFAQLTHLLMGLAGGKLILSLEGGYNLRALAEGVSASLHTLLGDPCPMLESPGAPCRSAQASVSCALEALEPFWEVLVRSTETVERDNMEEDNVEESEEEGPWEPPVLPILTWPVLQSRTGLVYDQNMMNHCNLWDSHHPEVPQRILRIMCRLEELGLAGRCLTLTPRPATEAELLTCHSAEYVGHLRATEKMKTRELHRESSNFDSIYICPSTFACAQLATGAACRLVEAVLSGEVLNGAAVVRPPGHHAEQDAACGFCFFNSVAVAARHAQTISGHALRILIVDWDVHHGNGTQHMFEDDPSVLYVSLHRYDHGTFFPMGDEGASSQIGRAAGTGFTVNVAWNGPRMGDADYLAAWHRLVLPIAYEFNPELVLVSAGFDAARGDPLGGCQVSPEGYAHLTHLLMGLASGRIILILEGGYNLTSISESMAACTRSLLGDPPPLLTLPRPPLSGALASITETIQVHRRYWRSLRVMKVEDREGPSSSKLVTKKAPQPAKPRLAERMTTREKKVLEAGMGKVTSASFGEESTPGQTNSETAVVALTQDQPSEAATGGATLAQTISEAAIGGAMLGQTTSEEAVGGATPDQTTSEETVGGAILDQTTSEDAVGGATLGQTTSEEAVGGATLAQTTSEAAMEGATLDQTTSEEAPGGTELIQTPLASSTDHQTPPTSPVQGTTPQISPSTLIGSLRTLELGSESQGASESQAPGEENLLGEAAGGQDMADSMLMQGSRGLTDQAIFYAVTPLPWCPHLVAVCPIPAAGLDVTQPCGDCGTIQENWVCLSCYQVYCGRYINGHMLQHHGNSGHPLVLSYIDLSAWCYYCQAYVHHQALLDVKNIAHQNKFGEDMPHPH

Histone deacetylase 4 = Histone deacetylase 4 (Homo sapiens, UniProt P56524); experiment: Inhibition of human recombinant HDAC4 using (S)-[5-Acetylamino-1-(2-oxo-4-trifluorometyl-2Hchromen-7-ylcarbamoyl)pentl]carbami acid tert-Butyl Ester as substrate after 1 hr by fluorescent activity assay
Chain of Histone deacetylase 4 (P56524 whole entry): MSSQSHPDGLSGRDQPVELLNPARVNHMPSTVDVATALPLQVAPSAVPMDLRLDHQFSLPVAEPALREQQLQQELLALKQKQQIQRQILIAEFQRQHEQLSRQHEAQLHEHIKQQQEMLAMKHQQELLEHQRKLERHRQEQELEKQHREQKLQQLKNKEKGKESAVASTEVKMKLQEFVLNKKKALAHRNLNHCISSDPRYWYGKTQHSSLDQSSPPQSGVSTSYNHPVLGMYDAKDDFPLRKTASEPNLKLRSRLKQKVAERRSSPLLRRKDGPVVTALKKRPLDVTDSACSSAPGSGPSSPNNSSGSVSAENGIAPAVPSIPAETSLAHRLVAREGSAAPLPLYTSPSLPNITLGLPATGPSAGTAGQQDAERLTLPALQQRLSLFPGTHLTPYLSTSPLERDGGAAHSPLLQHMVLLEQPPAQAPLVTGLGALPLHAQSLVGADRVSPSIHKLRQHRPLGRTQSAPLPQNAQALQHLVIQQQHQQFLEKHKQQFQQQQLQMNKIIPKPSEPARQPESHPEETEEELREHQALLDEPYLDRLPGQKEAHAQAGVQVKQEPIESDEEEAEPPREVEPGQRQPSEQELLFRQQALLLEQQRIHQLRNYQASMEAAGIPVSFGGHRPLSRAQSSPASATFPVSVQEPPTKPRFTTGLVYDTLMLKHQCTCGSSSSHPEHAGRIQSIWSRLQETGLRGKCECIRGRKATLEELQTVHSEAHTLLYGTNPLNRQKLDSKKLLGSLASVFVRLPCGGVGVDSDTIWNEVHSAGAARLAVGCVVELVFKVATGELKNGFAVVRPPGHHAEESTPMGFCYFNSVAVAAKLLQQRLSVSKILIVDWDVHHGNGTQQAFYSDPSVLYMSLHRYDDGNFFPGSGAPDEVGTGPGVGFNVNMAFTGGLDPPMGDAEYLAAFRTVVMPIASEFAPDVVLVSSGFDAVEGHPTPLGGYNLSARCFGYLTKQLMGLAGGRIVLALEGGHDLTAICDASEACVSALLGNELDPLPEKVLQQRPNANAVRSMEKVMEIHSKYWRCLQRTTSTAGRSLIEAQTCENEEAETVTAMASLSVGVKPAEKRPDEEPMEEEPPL

K562 [5] = experiment: Cell cycle arrest in human K562 cells assessed as block at G2-M phase at 40 uM after 24 hrs using propidium iodide staining by FACScan flow cytometry; type: functional, cell-based
MCF7 [6] = experiment: Cell cycle arrest in human MCF7 cells assessed as block at G2 phase at 5 uM after 24 to 96 hrs using propidium iodide staining by FACScan flow cytometry
[7] = Cell cycle arrest in human U937 cells assessed as block at G1 phase at 5 uM after 24 to 96 hrs using propidium iodide staining by FACScan flow cytometry; type: functional, cell-based; settings: U-937
K562 [8] = experiment: Ratio of SAHA AC50 to compound AC50 for human K562 cells using annexin-V/PI staining by flow cytometry; type: functional
MCF7 [9] = experiment: Antiproliferative activity against human MCF7 cells assessed as reduction in doubling time at 5 uM after 10 to 18 hrs by real-time mode analysis; type: functional, cell-based
How it was run: (§1)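 Real-time proliferation of MCF-7 cells treated with 5 μM compound, recorded as cell index versus time over 36 h. Doubling time was calculated over the 10−18 h interval.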

U-937 [10] = experiment: Induction of apoptosis in human U937 cells using annexin-V/PI staining after 48 hrs by flow cytometry relative to SAHA; type: functional
How it was run: (§2)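 U937 cells treated with 5 μM compound for 48 h, with SAHA at 5 μM as positive control. Apoptosis and necrosis measured by annexin V/PI double staining and flow cytometry. Triplicate points, SD error bars.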

[11] = Cell cycle arrest in human U937 cells assessed as block at G1 phase at 5 uM after 24 to 96 hrs using propidium iodide staining by FACScan flow cytometry; settings: U-937
MCF7 [12] = experiment: Cell cycle arrest in human MCF7 cells assessed as block at G2-M phase at 5 uM after 24 to 96 hrs using propidium iodide staining by FACScan flow cytometry; type: functional, cell-based
MCF7 [13] = experiment: Antimigratory activity against human MCF7 cells assessed as reduction in slope values at 5 uM up to 24 hrs by real-time mode analysis; type: functional; parameters: scale not given: the % may be the effect or the level left
How it was run: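 MCF-7 cells exposed to 5 μM compound and tracked in real time as cell index versus time over 27 h. Migration was expressed as the slope of the cell index within 24 h.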

MCF7 [14] = experiment: Antiproliferative activity against human MCF7 cells at 5 uM after 10 hrs by real-time mode analysis; type: functional, cell-based; how it was run: as §1
U-937 [15] = experiment: Induction of apoptosis in human U937 cells using annexin-V/PI staining after 48 hrs by flow cytometry; type: functional, cell-based; how it was run: as §2

Compound	IC50 (K562 [1])	IC50 (Histone deacetylase 1)	AC50 (K562 [2])	Activity (K562 [3])	Activity (K562 [5])	other results
O=C(CCCCCNC(=O)c1ccc(-c2ccc(-c3cc(O)cc(O)c3)cc2)cc1)NO	6 µM	0.9 µM	38 µM	–	–	–
COc1cc(/C=C\c2ccc(OC)c(NC(=O)CCCCCCC(=O)NO)c2)cc(OC)c1	7.5 µM	2.1 µM	40 µM	Active	Active	IC50 [4]: 1.6 µM; IC50 (Histone deacetylase 4): 7.6 µM
COc1cc(/C=C/c2ccc(OC)c(N)c2)cc(OC)c1	2.5 µM	–	20 µM	Active	Active	–
COc1cc(/C=C/c2ccc(OC)c(NC(=O)CCCCCCC(=O)NO)c2)cc(OC)c1	0.7 µM	0.8 µM	5 µM	–	–	Activity (MCF7 [6]): Active; Activity [7]: Active; Ratio (K562 [8]): 2; IC50 [4]: 1.3 µM; Activity (MCF7 [9]): Active; fold change (FC) (U-937 [10]): 2; Activity [11]: Active; IC50 (Histone deacetylase 4): 9.8 µM; Activity (MCF7 [12]): Active; Activity (MCF7 [13]): 25%; Activity (MCF7 [14]): Active
O=C(CCCCCCNC(=O)c1ccc(-c2ccc(-c3cc(O)cc(O)c3)cc2)cc1)NO	2.5 µM	15.7 µM	16 µM	–	–	–
Oc1ccc(-c2ccc(-c3cc(O)cc(O)c3)cc2)cc1	–	–	> 50 µM	–	–	–
COc1cc(/C=C\c2ccc(OC)c(N)c2)cc(OC)c1	0.025 µM	–	0.25 µM	–	–	–
O=C(NO)c1ccc(-c2ccc(-c3cc(O)cc(O)c3)cc2)cc1	20 µM	8.9 µM	> 50 µM	–	–	–
O=C(CCCCCCC(=O)Nc1ccccc1)NO [VORINOSTAT]	–	–	10 µM	Active	Active	Activity (MCF7 [6]): Active; Activity [7]: Active; Activity (MCF7 [9]): Active; Activity [11]: Active; Activity (U-937 [15]): Active; Activity (MCF7 [12]): Active
